{"source": "paper PMC4460194", "about": "(Current Therapeutic Research, Clinical and Experimental, 2015)", "key": {"[1]": {"test_system": "albumin and alpha-1-acid glycoprotein", "details": "primarily to albumin and alpha-1-acid glycoprotein; cited from earlier work"}, "[2]": {"details": "did not convert to Pi-LAC; cited from earlier work"}, "[3]": {"type": "in vivo, human (healthy Chinese volunteers)", "details": "for Cav: 2 mg multiple dose", "outline": "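Healthy Chinese volunteers (18–27 years, BMI 19–24) took a 2-mg tablet of the test compound orally once daily for 6 days. Predose samples were taken on days 3–5. On day 6, samples were taken predose and from 0.25 to 48 h. Heparinised plasma was stored at –20°C and extracted into diethyl ether-dichloromethane. LC-MS/MS range was 0.287–287 ng/mL. Noncompartmental analysis; accumulation index = AUC(multiple-dose)/AUC(single-dose).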"}, "[4]": {"details": "animal studies, tissue distribution; cited from earlier work"}, "Tolerability assessment": {"assay": "Tolerability assessment", "type": "in vivo, human (healthy Chinese volunteers)", "details": "single doses of 1 mg, 2 mg, or 4 mg and multiple doses of 2 mg once daily for 6 days, all subjects"}, "[5]": {"details": "OATP 388GA + 388GG mutant group vs 388AA wild-type group; cited from earlier work"}, "[6]": {"assay": "Single-dose pharmacokinetic study of pitavastatin calcium tablets", "type": "in vivo, human (healthy Chinese volunteers)", "details": "for half-life / AUC(0-inf) / AUC(0-t) / Tmax / Vd / clearance / Cmax: human, plasma", "outline": "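Randomized 3-way crossover in healthy Chinese volunteers (6 male, 6 female) with 5-day washouts. Single oral 1, 2 or 4 mg tablets were given after a 12-h fast with 200 mL water; meals at 4 and 10 h. Venous samples were taken predose and from 0.25 to 36 h. Heparinised plasma was analysed by LC-MS/MS (0.287–287 ng/mL). Noncompartmental analysis: Cmax/Tmax observed; AUC0–t by linear trapezoidal rule; AUC0–∞ = AUC0–t + Ct/λ.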"}, "[7]": {"assay": "Stability tests of the analyte in human plasma", "type": "in vitro ADME"}, "[8]": {"details": "multiple dose 2 mg once daily for 6 days, n = 11, mean (SD)"}}, "note": "Where two headings read alike, the source gives them in different places."}
{"smiles": "O=C(O)C[C@H](O)C[C@H](O)/C=C/c1c(C2CC2)nc2ccccc2c1-c1ccc(F)cc1", "note": "[pitavastatin]", "values": [{"measurement": "protein binding ratio", "setting": "[1]", "result": 96, "unit": "%"}, {"measurement": "stability in human plasma (conversion to Pi-LAC)", "setting": "[2]", "result": "stable"}, {"measurement": "accumulation index (Cmax, multiple-dose/Cmax, single-dose)", "setting": "[3]; 2 mg multiple dose vs 2 mg single dose, mean (SD)", "result": "0.85 (0.23)"}, {"measurement": "accumulation index (AUC)", "setting": "[3]; 2 mg multiple dose vs 2 mg single dose, ratio of AUC, mean (SD)", "result": "0.98 (0.28)"}, {"measurement": "Cav", "setting": "[3]; female (n = 6), mean (SD)", "result": "11.65 (6.58) ng/mL"}, {"measurement": "Cav", "setting": "[3]; male (n = 5), mean (SD)", "result": "10.32 (1.86) ng/mL"}, {"measurement": "steady state of plasma pitavastatin concentration achieved", "setting": "[3]; 2 mg once daily, day of multiple dosing", "result": "~4", "unit": "days"}, {"measurement": "Cav (steady-state concentration)", "setting": "[3]; [8]", "result": "11.05 (4.85) ng/mL"}, {"measurement": "Cmin (steady-state trough concentration)", "setting": "[3]; [8]", "result": "2.58 (0.92) ng/mL"}, {"measurement": "liver levels relative to plasma", "setting": "[4]", "result": "approximately 54 times"}, {"measurement": "tolerability", "setting": "Tolerability assessment", "result": "well tolerated"}, {"measurement": "AUC higher than wild type", "setting": "[5]", "result": "about 80%"}, {"measurement": "Cmax higher than wild type", "setting": "[5]", "result": "~71", "unit": "%"}, {"measurement": "oral elimination lower than wild type", "setting": "[5]", "result": "about 35%"}, {"measurement": "half-life", "setting": "[6]; both, oral", "result": "~10", "unit": "h"}, {"measurement": "AUC(0-inf)", "setting": "[6]; both, oral, 1 mg", "result": 206, "unit": "ng·h/mL"}, {"measurement": "AUC(0-t)", "setting": "[6]; both, oral, 1 mg", "result": 190, "unit": "ng·h/mL"}, {"measurement": "Tmax", "setting": "[6]; both, oral, 1 mg", "result": 0.63, "unit": "h"}, {"measurement": "Vd", "setting": "[6]; both, oral, 1 mg", "result": 79.9, "unit": "L"}, {"measurement": "clearance", "setting": "[6]; both, oral, 1 mg", "result": 84.8, "unit": "mL/min"}, {"measurement": "half-life", "setting": "[6]; both, oral, 1 mg", "result": 11, "unit": "h"}, {"measurement": "AUC(0-inf)", "setting": "[6]; both, oral, 2 mg", "result": 321, "unit": "ng·h/mL"}, {"measurement": "AUC(0-t)", "setting": "[6]; both, oral, 2 mg", "result": 308, "unit": "ng·h/mL"}, {"measurement": "Tmax", "setting": "[6]; both, oral, 2 mg", "result": 0.65, "unit": "h"}, {"measurement": "Vd", "setting": "[6]; both, oral, 2 mg", "result": 86.9, "unit": "L"}, {"measurement": "clearance", "setting": "[6]; both, oral, 2 mg", "result": 108, "unit": "mL/min"}, {"measurement": "half-life", "setting": "[6]; both, oral, 2 mg", "result": 9.52, "unit": "h"}, {"measurement": "AUC(0-inf)", "setting": "[6]; both, oral, 4 mg", "result": 828, "unit": "ng·h/mL"}, {"measurement": "AUC(0-t)", "setting": "[6]; both, oral, 4 mg", "result": 785, "unit": "ng·h/mL"}, {"measurement": "Tmax", "setting": "[6]; both, oral, 4 mg", "result": 0.79, "unit": "h"}, {"measurement": "Vd", "setting": "[6]; both, oral, 4 mg", "result": 72.5, "unit": "L"}, {"measurement": "clearance", "setting": "[6]; both, oral, 4 mg", "result": 85.5, "unit": "mL/min"}, {"measurement": "half-life", "setting": "[6]; both, oral, 4 mg", "result": 10.4, "unit": "h"}, {"measurement": "Tmax", "setting": "[6]; both, po", "result": "≤ 1", "unit": "h"}, {"measurement": "Cmax", "setting": "[6]; both, po, 1 mg", "result": 66.8, "unit": "ng/mL"}, {"measurement": "Cmax", "setting": "[6]; both, po, 2 mg", "result": 106, "unit": "ng/mL"}, {"measurement": "Cmax", "setting": "[6]; both, po, 4 mg", "result": 233, "unit": "ng/mL"}, {"measurement": "AUC(0-t)", "setting": "[6]; female, oral, 1 mg", "result": 204, "unit": "ng·h/mL"}, {"measurement": "Cmax", "setting": "[6]; female, oral, 1 mg", "result": 71, "unit": "ng/mL"}, {"measurement": "Tmax", "setting": "[6]; female, oral, 1 mg", "result": 0.67, "unit": "h"}, {"measurement": "Vd", "setting": "[6]; female, oral, 1 mg", "result": 73.3, "unit": "L"}, {"measurement": "clearance", "setting": "[6]; female, oral, 1 mg", "result": 77.5, "unit": "mL/min"}, {"measurement": "half-life", "setting": "[6]; female, oral, 1 mg", "result": 9.69, "unit": "h"}, {"measurement": "AUC(0-t)", "setting": "[6]; female, oral, 2 mg", "result": 330, "unit": "ng·h/mL"}, {"measurement": "Cmax", "setting": "[6]; female, oral, 2 mg", "result": 114, "unit": "ng/mL"}, {"measurement": "Tmax", "setting": "[6]; female, oral, 2 mg", "result": 0.67, "unit": "h"}, {"measurement": "Vd", "setting": "[6]; female, oral, 2 mg", "result": 87.5, "unit": "L"}, {"measurement": "clearance", "setting": "[6]; female, oral, 2 mg", "result": 102, "unit": "mL/min"}, {"measurement": "half-life", "setting": "[6]; female, oral, 2 mg", "result": 9.95, "unit": "h"}, {"measurement": "Cmax", "setting": "[6]; female, oral, 4 mg", "result": 253, "unit": "ng/mL"}, {"measurement": "Tmax", "setting": "[6]; female, oral, 4 mg", "result": 0.9, "unit": "h"}, {"measurement": "Vd", "setting": "[6]; female, oral, 4 mg", "result": 72.7, "unit": "L"}, {"measurement": "clearance", "setting": "[6]; female, oral, 4 mg", "result": 83, "unit": "mL/min"}, {"measurement": "half-life", "setting": "[6]; female, oral, 4 mg", "result": 11.8, "unit": "h"}, {"measurement": "AUC(0-t)", "setting": "[6]; male, oral, 1 mg", "result": 176, "unit": "ng·h/mL"}, {"measurement": "Cmax", "setting": "[6]; male, oral, 1 mg", "result": 62.6, "unit": "ng/mL"}, {"measurement": "Tmax", "setting": "[6]; male, oral, 1 mg", "result": 0.58, "unit": "h"}, {"measurement": "Vd", "setting": "[6]; male, oral, 1 mg", "result": 86.4, "unit": "L"}, {"measurement": "clearance", "setting": "[6]; male, oral, 1 mg", "result": 92, "unit": "mL/min"}, {"measurement": "half-life", "setting": "[6]; male, oral, 1 mg", "result": 12.3, "unit": "h"}, {"measurement": "AUC(0-t)", "setting": "[6]; male, oral, 2 mg", "result": 286, "unit": "ng·h/mL"}, {"measurement": "Cmax", "setting": "[6]; male, oral, 2 mg", "result": 98.4, "unit": "ng/mL"}, {"measurement": "Tmax", "setting": "[6]; male, oral, 2 mg", "result": 0.63, "unit": "h"}, {"measurement": "Vd", "setting": "[6]; male, oral, 2 mg", "result": 86.4, "unit": "L"}, {"measurement": "clearance", "setting": "[6]; male, oral, 2 mg", "result": 114, "unit": "mL/min"}, {"measurement": "half-life", "setting": "[6]; male, oral, 2 mg", "result": 9.08, "unit": "h"}, {"measurement": "AUC(0-t)", "setting": "[6]; male, oral, 4 mg", "result": 690, "unit": "ng·h/mL"}, {"measurement": "Cmax", "setting": "[6]; male, oral, 4 mg", "result": 209, "unit": "ng/mL"}, {"measurement": "Tmax", "setting": "[6]; male, oral, 4 mg", "result": 0.65, "unit": "h"}, {"measurement": "Vd", "setting": "[6]; male, oral, 4 mg", "result": 72.2, "unit": "L"}, {"measurement": "clearance", "setting": "[6]; male, oral, 4 mg", "result": 98.5, "unit": "mL/min"}, {"measurement": "half-life", "setting": "[6]; male, oral, 4 mg", "result": 8.72, "unit": "h"}, {"measurement": "correlation coefficient of dose-proportionality linear regression for AUC0−t", "setting": "[6]; single dosing 1 mg, 2 mg, 4 mg", "result": 0.92}, {"measurement": "correlation coefficient of dose-proportionality linear regression for AUC0−∞", "setting": "[6]; single dosing 1 mg, 2 mg, 4 mg", "result": 0.91}, {"measurement": "correlation coefficient of dose-proportionality linear regression for Cmax", "setting": "[6]; single dosing 1 mg, 2 mg, 4 mg", "result": 0.86}, {"measurement": "stability in human plasma", "setting": "[7]; after 3 freeze-thaw cycles (80°C to room temperature)", "result": "stable"}, {"measurement": "stability in human plasma", "setting": "[7]; at −20°C for 80 days", "result": "stable"}, {"measurement": "stability of processed samples", "setting": "[7]; processed samples at room temperature for 8 hours", "result": "stable"}]}
